Assay: Toxicity liver stage against HepG2, at 10uM
Type: cell-based
Set-up: test concentration 10 uM, cell line HepG2-A16-CD81EGFP
Settings: human, HepG2-A16-CD81EGFP cells; read-out: INHIBITION
How it was run: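 Uninfected HepG2-A16-CD81EGFP cells, 3 × 10^3 per well, 1536-well, plated on prespotted compound at 10 μM final, parasite-free screening media added to match infected plates; puromycin 10 μM positive, DMSO 0.5% negative; run in parallel with 48 h PbLuc assay at 37 °C, 5% CO2; viability by CellTiter-Glo luminescence, normalized to controls.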

COc1cccc2ccc(CN3CCN(c4ncccc4C)CC3)nc12
cytotoxicity at 10 µM: -5.21%

CC(C)c1nccc(CN2CCCC(O)(CN3CCCC3)C2)n1 (stereo not given)
cytotoxicity at 10 µM: -0.413%

O=C1NCCN2CCN(C(=O)NCCc3ccccc3)CC12 (stereo not given)
cytotoxicity at 10 µM: 17.6%

Cc1ccc(-n2nc(C)c3c2NC(=O)CC3c2cnc(N)s2)cc1 (stereo not given)
cytotoxicity at 10 µM: 5.56%

CC(=O)c1cnc(N(C)Cc2cnc3ccccc3n2)nc1C
cytotoxicity at 10 µM: 2.4%

Cc1ccc(S(=O)(=O)N2CCC(Cn3cc(C(C)(C)N)nn3)CC2)s1
cytotoxicity at 10 µM: 6.74%

CCc1nnc(CN(C)C(=O)CN2CC(c3ccccc3)CC2=O)o1 (stereo not given)
cytotoxicity at 10 µM: -2.96%

CCN(CC)C(=O)[C@@H]1C[C@@H](N)CN1c1nc(N(C)C)nc(C)c1C
cytotoxicity at 10 µM: -24.4%

CCC[C@H]1CN(Cc2ccc(N(C)C)nc2)C[C@@H]1NC(=O)CCOC
cytotoxicity at 10 µM: 15.5%

CCC(=O)N1CCN(C(=O)Nc2cccc(F)c2)[C@H]2CS(=O)(=O)C[C@H]21
cytotoxicity at 10 µM: -46.8%

O=C(c1csc(-c2ccc(C(F)(F)F)cc2)n1)N1CCCNCC1
cytotoxicity at 10 µM: 6.24%

COc1ccc(CN(Cc2ccsc2)CC2CCCO2)cn1 (stereo not given)
cytotoxicity at 10 µM: -6.16%

CN1CC2(CCCN(c3cnccn3)C2)OC1=O (stereo not given)
cytotoxicity at 10 µM: -43.2%

COc1cccc(CNC(=O)C(C)n2ccnc2C(C)C)c1OC (stereo not given)
cytotoxicity at 10 µM: -1.68%

CN(Cc1ccoc1)C(=O)C1CCN(C(=O)C2CCCC2)CC1
cytotoxicity at 10 µM: -7.77%

CCCN(Cc1cnc2ccccc2n1)Cc1ccccc1OC
cytotoxicity at 10 µM: -40.1%

COC1CCCN(Cc2cc(O)c3cc(C)cc(C)c3n2)C1 (stereo not given)
cytotoxicity at 10 µM: 3.54%

Cc1cc(C)nc(CN(C)C(=O)C(c2cccnc2)N2CCCC2)c1 (stereo not given)
cytotoxicity at 10 µM: -45.4%

NCCN1CCC(c2nnc(Cn3ccnc3)n2C2CC2)CC1
cytotoxicity at 10 µM: -3.07%

CC(=O)NCc1cccc(-n2ccnc2-c2cccc(C(=O)O)c2)c1
cytotoxicity at 10 µM: -2.29%

Cc1nc(N)nc(C)c1CC(=O)NCc1ccc2nonc2c1
cytotoxicity at 10 µM: 5.6%

CC(C)c1ncc(-c2cc(C3CCC3)nc(N)c2C#N)cn1
cytotoxicity at 10 µM: -16.1%

O=C(c1ccc(Br)o1)N1CCN(Cc2ccc(F)cc2)CC1
cytotoxicity at 10 µM: 9.08%

COc1ccc(C2CCCN2S(=O)(=O)c2cc(F)ccc2F)cc1 (stereo not given)
cytotoxicity at 10 µM: 0.585%

Cc1noc(C)c1-c1n[nH]c2c1CN(S(=O)(=O)c1cccs1)CC2
cytotoxicity at 10 µM: -12.1%

Cn1cc(C2CCCN2C(=O)CCCc2ccccn2)cn1 (stereo not given)
cytotoxicity at 10 µM: -0.222%

COc1cc(S(=O)(=O)N2CCc3cc(Br)ccc32)cc(C(=O)O)c1OC
cytotoxicity at 10 µM: -15.9%

CCc1nc(C2CCCN2C(=O)c2ccc3c(c2)nnn3C)no1 (stereo not given)
cytotoxicity at 10 µM: -4.35%

CC(C)c1n[nH]c(C2CN(C(=O)Cn3ccccc3=O)CCO2)n1 (stereo not given)
cytotoxicity at 10 µM: -0.924%

CCc1nc(C2CCCN2CCCc2nc3ccccc3o2)no1 (stereo not given)
cytotoxicity at 10 µM: -7.92%

O=C(COCCc1ccccc1)N1CCCC(n2cccn2)C1 (stereo not given)
cytotoxicity at 10 µM: -3.42%

CC(NC(=O)Cn1cccn1)c1ccc2c(c1)OCCCO2 (stereo not given)
cytotoxicity at 10 µM: -2.55%

CC(=O)Nc1nc(CN2CCCC2Cn2cncn2)cs1 (stereo not given)
cytotoxicity at 10 µM: 0.222%

Cc1ccc(-c2noc(CN3CCOC(CN(C)C)C3)n2)cc1F (stereo not given)
cytotoxicity at 10 µM: -5.48%

CCn1cnnc1C1CCN(C(=O)c2cc3c(s2)CCC3)CC1
cytotoxicity at 10 µM: -8.93%

CCc1nnc2n1CCN(C(=O)c1ccc(-c3ccco3)nc1C)C2
cytotoxicity at 10 µM: -7.23%

Clc1snnc1CN1CCCC(Cn2cncn2)C1 (stereo not given)
cytotoxicity at 10 µM: -7.67%

Cn1ccc(C(=O)NCc2cccc(NC(=O)C3CCC3)c2)cc1=O
cytotoxicity at 10 µM: -10%

c1cnc(N2CCC3(CCCN(CC4CC4)C3)CC2)nc1
cytotoxicity at 10 µM: -3.24%

CCCN1CCC(c2nc3ccc(NCc4ccccc4)cn3n2)CC1
cytotoxicity at 10 µM: -125%

CN(C)C1CC2(CCN(C(=O)NC3CC3)CC2)c2ccccc21 (stereo not given)
cytotoxicity at 10 µM: -112%

CO[C@H]1CCN(Cc2cccs2)[C@@H]2CN(Cc3ccncc3)C[C@H]12
cytotoxicity at 10 µM: 2.31%

Cn1ccnc1CN1CCC2(CC1)COC2
cytotoxicity at 10 µM: 6.81%

O=C(NC1CC1)[C@H]1C[C@@H]2CCN(Cc3ccc4c(c3)OCO4)C[C@@H]2O1
cytotoxicity at 10 µM: 0.782%

NC(CC1CCCC1)c1ccccc1 (stereo not given)
cytotoxicity at 10 µM: 5.76%

COCCNC(=O)C1CN(Cc2csc(C)n2)Cc2ccnn2C1 (stereo not given)
cytotoxicity at 10 µM: -74.2%

CC(C)NC(=O)[C@H]1C[C@H]2OCC[C@H]2N(Cc2ccc3ccccc3n2)C1
cytotoxicity at 10 µM: -56.3%

COCC(=O)N1CCC2(CC1)CN(c1ccccn1)CCO2
cytotoxicity at 10 µM: -71.2%

O=S(=O)(C1CC1)N1CCc2onc(COc3ccccn3)c2C1
cytotoxicity at 10 µM: -4.38%

O=C(NCCc1cccs1)[C@H]1CO[C@H]2CCN(C3CCC3)C[C@H]2C1
cytotoxicity at 10 µM: -116%

COCc1cnc2n1CCN(C(=O)c1ccc3ccccc3n1)C2C (stereo not given)
cytotoxicity at 10 µM: -112%

Cc1ccc(N2CCC3(CN(Cc4cccs4)CCC3(F)F)C2)nn1 (stereo not given)
cytotoxicity at 10 µM: 8.39%

COCCN1CCCCC12CC(=O)N(c1cccc(C#N)c1)C2 (stereo not given)
cytotoxicity at 10 µM: -102%

COc1cc(C2c3c(n[nH]c3C)N=C3COC(=O)C32)cc(Br)c1O (stereo not given)
cytotoxicity at 10 µM: 75.4%

CC(C)CCN1C[C@@H]2C[C@H](C(=O)NCC(C)C)[C@H](C1)O2
cytotoxicity at 10 µM: 5.9%
